Not all results are given here.
Apaf-1 act: activators of human Apaf-1 apoptosome, primary screen, biochemical, DEVD-Rh110 fluorescence, uHTS | Apaf-1 apoptosome caspase-3 activation; stronger effect = lower value | activity change, negative = activation, % at 20 µM | hit rate 0.31% among 330,000 | AID 489031, 2010;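 active = activity change at or below -40% at 20 µM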
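system = biochemical Apaf-1 apoptosome reconstitution | buffer or medium = 20 mM HEPES pH 7.5 with CHAPS, BSA | also added = dATP and cytochrome c as apoptosome triggers, (Z-DEVD)2-Rh110 substrate | incubation = 30 min compound preincubation and 50 min reaction, both room temperature | measured by = fluorescence, 540 nm emission, 480 nm excitation | read-out basis = Caspase-3 cleavage activity downstream of Apaf-1 activation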
Rh110 interf act: Rh110 fluorescence interference by putative Apaf-1 activators, confirmation, artefact control for Apaf-1 activator project, biochemical, 20 µM. quenched caspase reaction, Ex480/Em540. fluorescence interference (activity change), % at 20 µM, hits read low. shares compounds with Apaf-1 act. 980 tested, under 10 active;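 active = mean activity change at or below -40% when tested at 20 µM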
Apaf-1 act conf2: Apaf-1 activators, single-dose retest, confirmation, biochemical, fluorescence, DEVD-Rh110, 20 µM; activity change, negative = activation, % at 20 µM; shares compounds with Apaf-1 act; hit rate 5% among 980; reconstituted apoptosome caspase-3 activity; stronger effect = lower value; AID 504617, 2011;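 active = mean activity change at or below -40%, meaning activation of 40% or more, at 20 µM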
* marks the source's active call; other numbers are inactive results; . = not tested or not shown.

SMILES	Apaf-1 act	Rh110 interf act	Apaf-1 act conf2
CN(C)/C=C/C(=O)c1ccc(S(=O)(=O)c2ccccc2)cc1	-61*	-2	6
NC(=O)[C@H](Cc1cc2ccccc2s1)NC(=O)[C@@H]1CC2(CC(c3cccc(NC(=O)[C@@H]4CCC(=O)N4)c3)=NO2)CN1C(=O)/C=C/c1c(F)cccc1Cl (some centres undefined)	47	.	.
C[C@@]12CCC=C[C@H]1[C@H](c1ccc3ccccc3c1Br)N(Cc1ccccc1)C2=O	49	.	.
COc1ccc(N=CC2=C(Nc3ccc(OC)cc3)c3c(C)nn(-c4ccccn4)c3CC2)cc1	93	.	.
O=C(NCCNc1ccc2ccccc2c1)c1cccn2c(=O)c3sccc3nc12	51	.	.
COc1ccc(CC(=O)N(C)CC(=O)Nc2ccccc2C(F)(F)F)cc1S(=O)(=O)N1CCOCC1	46	.	.
COc1ccc2cc(C(c3nnnn3C3CCCC3)N3CCc4ccccc4C3)c(=O)[nH]c2c1 (centres undefined)	72	.	.
Clc1cccc(CSc2nnc(-c3ccccn3)n2Cc2ccco2)c1	42	.	.
Cc1ccc(F)cc1NC(=S)NCCc1ccccc1	-523*	-5	19
Cc1nnc(N=c2ssnc2Cl)o1	50	.	.
O=C(C1CCCCC1)N(Cc1ccccc1)c1ccccn1	-154*	-5	2
COC(=O)c1c(NC(=O)COc2ccc(Cl)cc2)sc2c1CC(C)(C)NC2(C)C	61	.	.
Cc1ccc(NC2=C/C(=N\S(=O)(=O)c3cccs3)c3ccccc3C2=O)c(C)c1	95	.	.
O=C1OC(Nc2cc(Br)cc3cccnc23)c2ccccc21 (centres undefined)	97	.	.
CN(C)C=Nc1c(Br)cc(Br)c2nonc12	43	.	.
COc1ccc(O)c(C(c2c(C)[nH][nH]c2=O)c2c(C)[nH][nH]c2=O)c1	67	.	.
COc1ccc(-c2oc3ccc(-c4cc(OC)c(OC)c(OC)c4)cc3c2-c2ccc(OC)cc2)cc1	-211*	6	1
O=c1oc2cc(O)ccc2c2oc3cc(O)ccc3c12	-41*	15	18
CCOc1ccccc1NC(=O)COc1ccc2ccc(=O)oc2c1	-87*	3	3
CCn1cc(C(=O)Nc2ccc(NC(=O)c3ccco3)cc2)c(=O)c2ccc(C)nc21	-59*	-8	-4
Cc1ccc(N2CCN(S(=O)(=O)c3cccs3)CC2C)cc1 (centres undefined)	62	.	.
COc1cc2c(cc1NC(=O)C(C)N1CCN(S(=O)(=O)c3ccc(C)c(C)c3)CC1)oc1ccccc12 (centres undefined)	-578*	14	13
COC(=O)C1=C(C)N(Cc2ccccc2)C(=NCc2cc(OC)c(OC)c(OC)c2)N[C@H]1c1ccc(Br)cc1	55	.	.
COc1ccc(-n2c3nc4ccccc4nc3c3c(=N)oc(C)nc32)cc1	96	.	.
COc1ccc(CCNC(=O)CSc2nnc(-c3ccco3)c(-c3ccco3)n2)cc1OC	43	.	.
SMILES	Apaf-1 act	Rh110 interf act	Apaf-1 act conf2
Cn1cc([N+](=O)[O-])c(C(=O)NNC(=O)c2ccc([N+](=O)[O-])cc2Cl)n1	-161*	1	0
c1ccc(CNc2nc(NCc3ccccc3)c3ccccc3n2)cc1	66	.	.
COc1ccc(S(=O)(=O)N2CCCCCC2)cc1C(=O)NCCc1ccccc1	47	.	.
Cc1cc(C(=O)COc2cccc3cccnc23)c(C)n1C	53	.	.
O=C1CC(c2ccccc2)n2ncnc2N1 (centres undefined)	-347*	4	11
COC(=O)CCC(=O)OC1(C)C(=O)C2=CN(CCCOC(C)C)C(c3ccc(OC)cc3)=CC2=C(Br)C1=O (centres undefined)	79	.	.
N=c1n(CC(=O)c2ccc(Br)cc2)c2ccccc2n1Cc1ccccc1	53	.	.
CC(C)N(Cc1cc2ccccc2[nH]c1=O)C(=O)C1CCCCC1	57	.	.
COc1ccc(NC(=O)c2ccc(-c3ccc(-c4noc(C)n4)cc3C)cc2)cc1N1CCN(C)CC1	57	.	.
c1ccc(-c2sc3ccccc3c2-c2ccc(OCCN3CCCCC3)cc2)cc1	52	.	.
CCn1cc(C(=O)OCC(=O)OC2CC(C)CCC2C(C)C)c(=O)c2ccc(C)nc21 (centres undefined)	48	.	.
NC1(C#Cc2ccc3c(=O)c4ccccc4sc3c2)CCCCC1	60	.	.
COc1ccc(S(=O)(=O)NCc2ccc3c(c2)cc(C)n3C)cc1	51	.	.
Cc1c(CCO)c(=O)[nH]n1S(=O)(=O)c1cccc(C(F)(F)F)c1	-92*	11	15
Cc1cc(C(=O)OCC(=O)Nc2ccccc2C#N)c(C)o1	-45*	-11	7
COc1cc(OC)c2c(-c3ccccc3)cc(=O)oc2c1C(CCN1CCOCC1)c1ccc(N(C)C)cc1 (centres undefined)	52	.	.
CC(C)c1nccn1S(=O)(=O)c1cc(Cl)ccc1Cl	-41*	-1	7
COc1ccc(CNCC(O)(c2ccc(Cl)cc2)c2ccc(Cl)cc2)cc1OC	42	.	.
CCN1C(=C(C#N)C#N)C=Cc2cc(C)ccc21	-49*	5	8

Assay outcomes as filed in PubChem.
